ChEMBL document CHEMBL2321808, “Synthesis and preliminary evaluation in tumor bearing mice of new (18)F-labeled arylsulfone matrix metalloproteinase inhibitors as tracers for positron emission tomography” (J Med Chem, 2013)
Active and inactive are the calls of the source. No cut-off for these calls is given here.

Tests used:
[1] = Drug uptake in tumor in […] CD1 nude mouse xenografted with human U87MG cells after 100 mins by PET imaging analysis; format: ADME, organism-based, Neoplasm, U-87MG ATCC; settings: in vivo
[2] = system: Liver; assay: Biodistribution in CD1 nude mouse liver at 7.4 MBq, iv after 45 mins by PET imaging analysis; format: ADME, organism-based; settings: in vivo, 0.75 h
How it was run: (§1)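 Healthy CD1 nude mice, 6–8 weeks, 2–3 per tracer, anesthetized with isoflurane. Tail-vein injection via catheter in PBS, with residual syringe dose checked. Dynamic PET from injection to 2.5 h, 3D EM reconstruction, no attenuation or scatter correction, phantom-calibrated. Manual ROIs on organs; decay-corrected uptake expressed as % ID/g.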

[3] = Drug uptake in large tumor in CD1 nude mouse xenografted with human U87MG cells assessed as accumulation within the rim at 7.4 MBq after 100 mins by PET imaging analysis; format: ADME, Neoplasm, U-87MG ATCC; settings: in vivo
[4] = Drug uptake in small tumor in CD1 nude mouse xenografted with human U87MG cells assessed as uniform distribution at 7.4 MBq after 100 mins by PET imaging analysis; format: ADME, Neoplasm, U-87MG ATCC; settings: in vivo
[5] = Drug uptake in tumor in CD1 nude mouse xenografted with human U87MG cells at 7.4 MBq after 100 mins by PET imaging analysis; format: ADME, Neoplasm, U-87MG ATCC; settings: in vivo
[6] = Drug uptake in tumor in […] CD1 nude mouse xenografted with human U87MG cells after 10 mins by PET imaging analysis; format: ADME, organism-based, Neoplasm, U-87MG ATCC; settings: read-out: Drug uptake
[7] = system: Mus musculus; assay: Biodistribution in CD1 nude mouse small intestine at 7.4 MBq, iv after 140 mins by PET imaging analysis; format: ADME, organism-based; settings: in vivo; how it was run: as §1
[8] = system: Liver; assay: Biodistribution in CD1 nude mouse liver at 7.4 MBq, iv after 10 mins by PET imaging analysis; format: ADME, organism-based; settings: in vivo
How it was run: (§2)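 Healthy CD1 nude mice, 6–8 weeks old (n = 2–3 per tracer), under isoflurane anesthesia. Tracer given by tail-vein catheter, ~7.4 MBq in 0.15–0.30 mL PBS. Dynamic PET from injection to 2.5 h. Organ ROIs drawn and counts calibrated against an [18F]fluoride phantom. Uptake decay-corrected and expressed as %ID/g.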

[9] = system: Mus musculus; assay: Biodistribution in CD1 nude mouse small intestine at 7.4 MBq, iv after 10 mins by PET imaging analysis; format: ADME, organism-based; settings: in vivo; how it was run: as §2
[10] = molecular target: Matrix metalloproteinase-14 (Homo sapiens, UniProt P50281); assay: Inhibition of human recombinant MMP-14 catalytic domain using Mca-Lys-Pro-Leu-Gly-Leu-Dap(Dnp)-Ala-Arg-NH2 as substrate after 4 hrs by fluorometric assay
How it was run: (§3)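 Fluorogenic substrate added at 2 μM final. Fluorescence (ex 325/em 395 nm) read every 15 s for 20 min. Run in triplicate. IC50 from vi/v0 = 1/(1 + [I]/IC50); Ki also derived.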

[11] = molecular target: Collagenase 3 (Homo sapiens, UniProt P45452); assay: Inhibition of MMP-13 (unknown origin) using Mca-Lys-Pro-Leu-Gly-Leu-Dap(Dnp)-Ala-Arg-NH2 as substrate after 4 hrs by fluorometric assay; how it was run: as §3
[12] = molecular target: Macrophage metalloelastase (Homo sapiens, UniProt P39900); assay: Inhibition of MMP-12 (unknown origin) using Mca-Lys-Pro-Leu-Gly-Leu-Dap(Dnp)-Ala-Arg-NH2 as substrate after 4 hrs by fluorometric assay; how it was run: as §3
Chain of Macrophage metalloelastase (P39900 whole entry): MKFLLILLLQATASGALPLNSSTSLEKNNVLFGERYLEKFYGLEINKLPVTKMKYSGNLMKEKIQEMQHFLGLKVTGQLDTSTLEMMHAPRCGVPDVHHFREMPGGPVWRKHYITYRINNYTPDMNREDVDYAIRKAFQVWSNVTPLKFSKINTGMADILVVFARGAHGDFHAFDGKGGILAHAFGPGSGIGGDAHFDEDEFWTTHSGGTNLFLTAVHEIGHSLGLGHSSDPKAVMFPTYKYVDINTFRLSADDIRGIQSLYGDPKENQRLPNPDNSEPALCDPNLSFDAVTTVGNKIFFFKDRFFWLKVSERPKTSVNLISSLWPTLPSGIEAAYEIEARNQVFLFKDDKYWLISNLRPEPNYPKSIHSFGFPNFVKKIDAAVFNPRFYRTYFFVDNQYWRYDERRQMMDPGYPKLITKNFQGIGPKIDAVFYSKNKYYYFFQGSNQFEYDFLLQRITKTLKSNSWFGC

[13] = molecular target: Matrix metalloproteinase-9 (Homo sapiens, UniProt P14780); assay: Inhibition of MMP-9 (unknown origin) using Mca-Lys-Pro-Leu-Gly-Leu-Dap(Dnp)-Ala-Arg-NH2 as substrate after 4 hrs by fluorometric assay; how it was run: as §3
Chain of Matrix metalloproteinase-9 (P14780 whole entry): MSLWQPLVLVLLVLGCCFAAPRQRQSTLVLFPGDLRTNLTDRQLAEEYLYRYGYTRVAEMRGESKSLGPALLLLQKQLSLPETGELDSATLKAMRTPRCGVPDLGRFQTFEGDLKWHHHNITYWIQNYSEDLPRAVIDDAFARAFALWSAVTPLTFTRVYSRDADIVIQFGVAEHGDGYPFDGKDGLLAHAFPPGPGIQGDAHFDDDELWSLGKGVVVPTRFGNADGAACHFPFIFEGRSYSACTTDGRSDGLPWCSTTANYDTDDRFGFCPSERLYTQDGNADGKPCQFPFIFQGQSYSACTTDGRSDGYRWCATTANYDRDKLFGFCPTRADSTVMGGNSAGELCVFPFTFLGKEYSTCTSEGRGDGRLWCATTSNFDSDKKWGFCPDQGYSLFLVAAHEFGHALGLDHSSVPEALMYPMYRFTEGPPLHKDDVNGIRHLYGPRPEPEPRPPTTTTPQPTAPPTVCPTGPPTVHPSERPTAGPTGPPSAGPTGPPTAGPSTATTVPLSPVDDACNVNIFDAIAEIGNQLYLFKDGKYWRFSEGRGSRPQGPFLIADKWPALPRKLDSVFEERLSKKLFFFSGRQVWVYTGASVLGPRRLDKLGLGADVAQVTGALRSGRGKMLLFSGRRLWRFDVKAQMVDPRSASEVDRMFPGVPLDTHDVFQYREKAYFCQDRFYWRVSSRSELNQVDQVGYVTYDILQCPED

[14] = molecular target: Stromelysin-1 (Homo sapiens, UniProt P08254); assay: Inhibition of MMP-3 (unknown origin) using Mca-Arg-Pro-Lys-Pro-Val-Glu-Nva-Trp-Arg-Lys-(Dnp)-NH2 as substrate after 4 hrs by fluorometric assay; how it was run: as §3
Chain of Stromelysin-1 (P08254 whole entry): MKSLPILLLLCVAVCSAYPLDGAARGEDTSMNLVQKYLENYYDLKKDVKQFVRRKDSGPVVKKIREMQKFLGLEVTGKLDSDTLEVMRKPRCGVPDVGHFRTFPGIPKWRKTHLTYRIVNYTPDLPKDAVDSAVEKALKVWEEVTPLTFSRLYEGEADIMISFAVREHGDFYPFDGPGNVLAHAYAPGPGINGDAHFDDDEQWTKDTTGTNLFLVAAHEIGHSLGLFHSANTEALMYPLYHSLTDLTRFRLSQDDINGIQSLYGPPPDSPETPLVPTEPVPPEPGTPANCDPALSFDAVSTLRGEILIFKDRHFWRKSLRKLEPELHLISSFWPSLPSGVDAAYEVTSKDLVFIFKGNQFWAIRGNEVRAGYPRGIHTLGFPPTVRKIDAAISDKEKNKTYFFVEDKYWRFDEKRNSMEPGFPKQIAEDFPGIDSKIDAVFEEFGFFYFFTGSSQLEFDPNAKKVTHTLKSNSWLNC

[15] = molecular target: 72 kDa type IV collagenase (Homo sapiens, UniProt P08253); assay: Inhibition of MMP-2 (unknown origin) using Mca-Lys-Pro-Leu-Gly-Leu-Dap(Dnp)-Ala-Arg-NH2 as substrate after 4 hrs by fluorometric assay; how it was run: as §3
Chain of 72 kDa type IV collagenase (P08253 whole entry): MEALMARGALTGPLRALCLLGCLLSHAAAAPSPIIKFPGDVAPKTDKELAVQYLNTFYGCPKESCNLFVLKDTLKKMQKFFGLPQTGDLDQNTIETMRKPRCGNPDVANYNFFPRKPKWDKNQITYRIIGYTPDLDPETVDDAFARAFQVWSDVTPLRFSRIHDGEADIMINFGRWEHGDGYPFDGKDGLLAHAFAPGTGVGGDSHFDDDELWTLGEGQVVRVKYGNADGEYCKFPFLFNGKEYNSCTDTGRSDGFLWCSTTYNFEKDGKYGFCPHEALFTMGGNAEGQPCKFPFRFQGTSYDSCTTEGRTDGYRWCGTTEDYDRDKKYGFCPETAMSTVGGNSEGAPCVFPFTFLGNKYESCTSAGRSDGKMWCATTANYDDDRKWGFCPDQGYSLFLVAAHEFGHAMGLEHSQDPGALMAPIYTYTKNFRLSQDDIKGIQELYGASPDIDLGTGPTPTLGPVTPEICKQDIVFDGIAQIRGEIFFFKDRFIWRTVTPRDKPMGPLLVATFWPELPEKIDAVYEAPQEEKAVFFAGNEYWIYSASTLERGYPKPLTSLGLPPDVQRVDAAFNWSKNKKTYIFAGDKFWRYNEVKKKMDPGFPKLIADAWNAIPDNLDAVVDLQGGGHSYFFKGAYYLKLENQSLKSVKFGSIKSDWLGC

[16] = molecular target: T1, Interstitial collagenase (Homo sapiens, UniProt P03956); assay: Inhibition of MMP-1 (unknown origin) using Mca-Lys-Pro-Leu-Gly-Leu-Dap(Dnp)-Ala-Arg-NH2 as substrate after 4 hrs by fluorometric assay; how it was run: as §3
T1 sequence (P03956 whole entry): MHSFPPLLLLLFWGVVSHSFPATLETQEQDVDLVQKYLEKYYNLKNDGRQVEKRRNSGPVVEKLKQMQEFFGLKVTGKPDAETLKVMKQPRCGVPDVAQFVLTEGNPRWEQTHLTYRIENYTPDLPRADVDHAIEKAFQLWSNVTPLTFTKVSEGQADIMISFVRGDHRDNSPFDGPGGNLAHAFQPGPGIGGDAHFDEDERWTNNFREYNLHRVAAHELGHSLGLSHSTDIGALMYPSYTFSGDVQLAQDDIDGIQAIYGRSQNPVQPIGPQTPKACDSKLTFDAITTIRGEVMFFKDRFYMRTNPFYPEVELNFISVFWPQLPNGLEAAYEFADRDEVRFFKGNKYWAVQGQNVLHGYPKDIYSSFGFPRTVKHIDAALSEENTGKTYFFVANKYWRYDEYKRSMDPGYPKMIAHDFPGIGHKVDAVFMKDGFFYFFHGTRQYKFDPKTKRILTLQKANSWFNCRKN

[17] = molecular target: Albumin (Homo sapiens, UniProt P02768); assay: Binding affinity to human serum albumin by 19F NMR titration assay; format: ADME
Chain of Albumin (P02768 whole entry): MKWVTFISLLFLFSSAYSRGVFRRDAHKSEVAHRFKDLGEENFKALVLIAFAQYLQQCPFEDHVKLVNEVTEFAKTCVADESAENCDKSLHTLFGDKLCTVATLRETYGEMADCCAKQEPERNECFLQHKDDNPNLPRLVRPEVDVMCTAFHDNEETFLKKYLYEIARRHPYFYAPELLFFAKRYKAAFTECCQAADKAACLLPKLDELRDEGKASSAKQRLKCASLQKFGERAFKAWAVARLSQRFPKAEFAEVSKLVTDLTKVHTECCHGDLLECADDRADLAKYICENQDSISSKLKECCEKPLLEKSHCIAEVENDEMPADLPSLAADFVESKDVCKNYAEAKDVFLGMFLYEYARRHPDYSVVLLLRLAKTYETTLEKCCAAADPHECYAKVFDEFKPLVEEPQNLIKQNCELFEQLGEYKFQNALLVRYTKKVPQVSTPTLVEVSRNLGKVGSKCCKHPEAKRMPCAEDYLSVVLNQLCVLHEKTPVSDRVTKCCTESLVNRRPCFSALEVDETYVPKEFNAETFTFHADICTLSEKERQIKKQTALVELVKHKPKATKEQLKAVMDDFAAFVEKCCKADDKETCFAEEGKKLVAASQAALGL
How it was run: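 19F NMR at 310.0 K; ligand at 1.0 mM final (dissolved in DMSO, brought to volume with PBS pH 7.4 containing 10% D2O), TFA as chemical-shift reference. Fatty-acid-free human serum albumin added stepwise (0.36 mM aliquots in PBS or solid) up to protein:ligand 3:1; scans raised from 64 to 16 384 along the titration.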

[18] = system: Mus musculus; assay: In vivo inhibition of MMP in CD1 nude mouse xenografted with human U87MG cells at 7.4 MBq after 100 mins by PET imaging analysis in presence of ilomastat; format: functional, organism-based; set-up: dose or concentration left out as unconfirmed; settings: U-87MG ATCC, tested as the 18F-labelled form
How it was run: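 U-87 MG xenografted female CD1 nude mice received ilomastat i.p. at 40–160 mg/kg, 30 min before iv tracer (~7.4 MBq). Static 30-min PET acquired 100 min post-injection. %ID/g measured over whole tumor, rim and core.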

[19] = system: Mus musculus; assay: In vivo binding affinity to MMP-9 in human U87MG tumor xenografted in mouse assessed as MMP-9 level after 12 hrs by PET scanning followed by gelatin zymography; format: functional, organism-based; settings: tested as the 18F-labelled form
How it was run: (§4)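 Xenograft tumors excised within 12 h after PET, frozen at −80 °C, ground, and lysed in 1% Triton X-100. Supernatant run on 10% SDS-PAGE containing 0.1% gelatin. Gel renatured in 2.5% Triton X-100, then developed 24 h at 37 °C in 50 mM Tris-HCl pH 7.4, 10 mM CaCl2, 0.5 μM ZnCl2, and stained with Coomassie. MMP-2 read at 72 kDa, MMP-9 at 92 kDa.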

[20] = system: Mus musculus; assay: In vivo binding affinity to MMP-2 in human U87MG tumor xenografted in mouse assessed as MMP-2 level after 12 hrs by PET scanning followed by gelatin zymography; format: functional, organism-based; settings: tested as the 18F-labelled form; how it was run: as §4
[21] = Drug uptake in large tumor in CD1 nude mouse xenografted with human U87MG cells assessed as accumulation within the rim at 7.4 MBq after 45 mins by PET imaging analysis; format: ADME, Neoplasm, U-87MG ATCC; settings: in vivo, 0.75 h
[22] = Drug uptake in small tumor in CD1 nude mouse xenografted with human U87MG cells assessed as uniform distribution at 7.4 MBq after 45 mins by PET imaging analysis; format: ADME, Neoplasm, U-87MG ATCC; settings: in vivo, 0.75 h
[23] = Drug uptake in tumor in CD1 nude mouse xenografted with human U87MG cells at 7.4 MBq after 45 mins by PET imaging analysis; format: ADME, Neoplasm, U-87MG ATCC; settings: in vivo, 0.75 h

Drug uptake [8] | Drug uptake [9] [% ID/g] | IC50 [10] [µM] | IC50 [11] [nM] | IC50 [12] [nM] | IC50 [13] [nM] | IC50 [14] [µM] | IC50 [15] [nM] | IC50 [16] [µM] | SMILES | further results
11.2 % ID/g | 2.5 | – | – | – | – | – | – | – | O=C(O)Cc1ccccc1S(=O)(=O)c1ccc(-c2ccc(OCC[18F])cc2)cc1 | Drug uptake [1]: 1.7 % ID/g; Drug uptake [2]: 8.5 % ID/g; Drug uptake [3]: Active; Drug uptake [4]: Active; Drug uptake [5]: 1.4 % ID/g; tissue uptake at 10 min [6]: 1.1 %ID/g; Drug uptake [7]: 13.1 % ID/g
21.6 % ID/g | 4.1 | – | – | – | – | – | – | – | CC(C)(C)OC(=O)Cc1ccccc1S(=O)(=O)c1ccc(-c2ccc(OCC[18F])cc2)cc1 | –
– | – | 1.6 | 22 | 44 | 107 | 7.1 | 16 | 18.5 | O=C(O)Cc1ccccc1S(=O)(=O)c1ccc(-c2ccc(OCCF)cc2)cc1 | inhibition [18]: Active; Activity [19]: Active; Kd [17]: 140 µM; Activity [20]: Active

Second part, the compound before the results:

SMILES | Drug uptake [8] | Drug uptake [9] [% ID/g] | IC50 [10] [µM] | IC50 [11] [nM] | IC50 [12] [nM] | IC50 [13] [nM] | IC50 [14] [µM] | IC50 [15] [nM] | IC50 [16] [µM] | further results
O=C(O)Cc1ccccc1S(=O)(=O)c1ccc(-c2ccc(F)cc2)cc1 | – | – | 4.8 | 386 | 400 | 3600 | 67 | 230 | 11.5 | –
O=C(O)Cc1ccccc1S(=O)(=O)c1ccc(-c2ccc(NC(=O)C[18F])cc2)cc1 | 11% | 2.4 | – | – | – | – | – | – | – | Drug uptake [2]: 6.1 % ID/g; Drug uptake [7]: 12.4 % ID/g
O=C(O)Cc1ccccc1S(=O)(=O)c1ccc(-c2ccc(NC(=O)CF)cc2)cc1 | – | – | 4.6 | 220 | 500 | 1500 | 6.8 | 61 | 6.1 | Kd [17]: 10 µM
OC[C@H]1OC(O)[C@H]([18F])[C@@H](O)[C@@H]1O (some centres undefined) [FLUDEOXYGLUCOSE F 18] | – | – | – | – | – | – | – | – | – | Drug uptake [21]: Active; Drug uptake [22]: Active; Drug uptake [23]: 4.39 % ID/g
